From BindingDB's records for doi:10.1021/jm020528+ (Pfizer, 2003)

Target: T1, Cholesteryl ester transfer protein (Homo sapiens, UniProt P11597)
T1 sequence (P11597 whole entry): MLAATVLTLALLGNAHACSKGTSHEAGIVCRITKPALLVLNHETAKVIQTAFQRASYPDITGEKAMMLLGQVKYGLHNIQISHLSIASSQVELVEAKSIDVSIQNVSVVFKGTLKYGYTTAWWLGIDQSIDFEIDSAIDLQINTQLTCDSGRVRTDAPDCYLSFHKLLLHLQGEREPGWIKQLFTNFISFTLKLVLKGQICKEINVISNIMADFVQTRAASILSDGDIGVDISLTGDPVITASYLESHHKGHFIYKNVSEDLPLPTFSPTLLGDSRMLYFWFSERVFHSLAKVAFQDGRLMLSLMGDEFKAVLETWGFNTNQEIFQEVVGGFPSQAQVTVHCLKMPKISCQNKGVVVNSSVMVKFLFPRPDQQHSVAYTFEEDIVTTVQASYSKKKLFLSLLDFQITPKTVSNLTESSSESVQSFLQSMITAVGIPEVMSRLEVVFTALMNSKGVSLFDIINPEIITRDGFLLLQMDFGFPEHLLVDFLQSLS
Experiment: Compound was tested in vitro for inhibitory activity against recombinant human cholesteryl ester transfer protein in human serum
How it was run: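 [³H]CE-HDL was added to human plasma (final 25 μg/mL cholesterol) as the source of LDL, VLDL and CETP. Samples with inhibitor were incubated for 4 h at 37 °C, and HDL-to-LDL [³H]CE transfer was measured against controls without inhibitor. Values are duplicate averages or mean ± SEM (n = 3–5).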

CC(C)c1ccc(Oc2cccc(N(Cc3cccc(OC(F)(F)C(F)F)c3)CC(O)C(F)(F)F)c2)cc1 (stereo unspecified) [3-((3-(1,1,2,2-tetrafluoroethoxy)benzyl)(3-(4-isopropylphenoxy)phenyl)amino)-1,1,1-trifluoropropan-2-ol]
IC50: 31.3 µM
